Experiments:
Rattus norvegicus [1] = assay: Glucose levels were determined in an acute in vivo study for inhibition of gluconeogenesis in normal male Sprague-Dawley rats; type: functional; design: concentration or dose not given beside the values
In short: (§1)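 Normal male Sprague-Dawley rats (200-300 g) fasted 18 h; five per group given compound by oral gavage at 100 µmol/kg in carboxymethylcellulose vehicle or vehicle alone. At 3 h, cardiac-puncture blood under brief CO₂ anesthesia; serum β-hydroxybutyrate (ketones) and glucose expressed as % of control; Student's t-test.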

Rattus norvegicus [2] = assay: In vivo percentage efficacy, measured as ability to decrease blood glucose percentage after 8.25 days in rats; type: functional; design: concentration or dose not given beside the values
In short: (§2)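 Rats (250-300 g) on high-fat purified diet, made diabetic by 40 mg/kg streptozotocin iv (tail vein) 3 days into diet. Selected by glucose criteria, including an oral glucose load (1.35 g/kg dextrose) after an 18 h fast. Dosed orally once daily at 70 µmol/kg in CMC for 11 days. Blood glucose taken 6 h post-dose (food removed). % efficacy: 100% = normalization to 60 mg/dL.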

Rattus norvegicus [3] = assay: In vivo percentage efficacy, measured as ability to decrease blood glucose percentage after 11.25 days.; type: functional; design: concentration or dose not given beside the values; in short: as §2
Rattus norvegicus [4] = assay: Ketone levels were determined in an acute in vivo study for inhibition of gluconeogenesis in normal male Sprague-Dawley rats; type: functional; design: concentration or dose not given beside the values; in short: as §1
[5] = AUC was measured from the graph plotted against blood plasma concentration and time at the dose of 150 uMol/kg,; type: ADME
[6] = AUC was measured from the graph plotted against blood plasma concentration and time at the dose of 300 uMol/kg,; type: ADME
Rattus norvegicus [7] = assay: In vivo percentage efficacy, measured as ability to decrease blood glucose percentage after 8.25 days; type: functional; design: concentration or dose not given beside the values; in short: as §2
Rattus norvegicus [8] = assay: Testes weight (treated)/body weight(treated)]/[testes weight(control)/body weight(control)] x 100 at a dose of 700 umol/kg/day; type: functional
[9] = AUC was measured from the graph plotted against blood plasma concentration and time at the dose of 700 uMol/kg,; type: ADME
[10] = AUC was measured from the graph plotted against blood plasma concentration and time at the dose of 150 uMol/kg
Rattus norvegicus [11] = assay: Testes weight (treated)/body weight(treated)]/[testes weight(control)/body weight(control)] x 100 at a dose of 350 umol/kg/day; type: functional
Rattus norvegicus [12] = assay: In vivo percentage efficacy was measured as ability to decrease blood glucose percentage after 11.25 days in rats; type: functional; in short: as §2
[13] = AUC was measured from the graph plotted against blood plasma concentration and time at the dose of 300 uMol/kg; type: ADME, cell-free
Rattus norvegicus [14] = assay: Testes weight (treated)/body weight(treated)]/[testes weight(control)/body weight(control)] x 100 at a dose of 700 uM/kg/day; type: functional

Row | Structure (SMILES) | AUC [6] [µg·h/mL] | Control (Rattus norvegicus [1]) [%] | Efficacy (Rattus norvegicus [2]) [%] | Efficacy (Rattus norvegicus [3]) [%] | Serum ketone level, % of control (Rattus norvegicus [4]) [%] | other results
1 | Cc1ccc(C2(C(C)(C)C)OCCO2)cc1 | – | <58 | – | <64 | <12 | Efficacy (Rattus norvegicus [7]): <52%; Control (Rattus norvegicus [8]): <52%; AUC [9]: 3560 µg·h/mL; AUC [10]: 1510 µg·h/mL
2 | CC(C)(C)C(=O)c1ccc(C(N)=O)cc1 | – | – | – | – | – | Control (Rattus norvegicus [8]): <48%
3 | CC(C)(C)[C@@H](O)c1ccc(C(=O)O)cc1 | – | <42 | <64 | – | <23 | Control (Rattus norvegicus [11]): <59%; Efficacy (Rattus norvegicus [12]): <63%
4 | CC(C)(C)C(O)c1ccc(C(=O)O)cc1 (centres undefined) | – | <50 | – | – | – | Control (Rattus norvegicus [11]): <74%
5 | CC(C)(C)C(=O)c1ccc(C(=O)O)cc1 | – | – | – | – | – | Control (Rattus norvegicus [8]): <47%
6 | CC(C)(C)C(=O)c1ccc(C2=NCCO2)cc1 | 886 | <74 | – | – | <20 | –
7 | CC(C)(C)C(=O)c1ccc(C(=O)N(C(=O)c2ccc(C(=O)C(C)(C)C)cc2)C(=O)c2cccnc2)cc1 | – | 95 | – | <74 | <46 | Control (Rattus norvegicus [11]): 95%; Efficacy (Rattus norvegicus [7]): <73%; AUC [13]: 64 µg·h/mL
8 | CC1(C)COC(c2ccc(C(=O)O)cc2)(C(C)(C)C)OC1 | 263 | 105 | – | – | <18 | –
9 | CC(C)(C)C(=O)c1ccc(C(=O)N[C@@H](Cc2ccccc2)C(=O)O)cc1 | 964 | – | – | – | <4 | AUC [9]: 2930 µg·h/mL
10 | CC(C)(C)[C@H](O)c1ccc(C(=O)O)cc1 | – | 94 | – | – | <80 | Control (Rattus norvegicus [11]): <62%
11 | CO/N=C(\OC(=O)c1ccc(C(=O)C(C)(C)C)cc1)c1ccc(C(=O)C(C)(C)C)cc1 | 85 | 98 | <64 | <59 | <30 | AUC [9]: 325 µg·h/mL; Control (Rattus norvegicus [14]): 96%
12 | C=CCOC(c1ccc(C(=O)O)cc1)C(C)(C)C (centres undefined) | – | 107 | – | – | <29 | AUC [13]: 941 µg·h/mL
13 | CC(C)(C)O/N=C(\OC(=O)c1ccc(C(=O)C(C)(C)C)cc1)c1ccc(C(=O)C(C)(C)C)cc1 | 55 | <70 | <80 | <98 | <50 | Control (Rattus norvegicus [14]): 102%
14 | C=CCO/N=C(\OC(=O)c1ccc(C(=O)C(C)(C)C)cc1)c1ccc(C(=O)C(C)(C)C)cc1 | 158 | 105 | <53 | <85 | <43 | –

More lines, main results first:

Row | AUC [6] [µg·h/mL] | Structure (SMILES) | Control (Rattus norvegicus [1]) [%] | Efficacy (Rattus norvegicus [2]) [%] | Efficacy (Rattus norvegicus [3]) [%] | Serum ketone level, % of control (Rattus norvegicus [4]) [%] | other results
15 | 2030 | CC(C)(C)C(=O)c1ccc(C(=O)O/C(=N\OCC(=O)O)c2ccc(C(=O)C(C)(C)C)cc2)cc1 | <63 | <90 | <102 | <19 | AUC [5]: 1000 µg·h/mL
16 | 155 | CC(C)O/N=C(\OC(=O)c1ccc(C(=O)C(C)(C)C)cc1)c1ccc(C(=O)C(C)(C)C)cc1 | 94 | <80 | <98 | <41 | AUC [5]: 94 µg·h/mL
17 | 413 | CC(C)(C)C(=O)c1ccc(C2=N[C@@H](Cc3ccccc3)C(=O)O2)cc1 | <90 | – | – | <21 | –
18 | 565 | CC(C)(C)C(=O)c1ccc(C(=O)O/C(=N\OCCO)c2ccc(C(=O)C(C)(C)C)cc2)cc1 | 98 | <92 | <92 | <15 | AUC [5]: 122 µg·h/mL
19 | 1080 | CC(C)(C)C(=O)c1ccc(C(=O)N(CC(=O)O)C(=O)c2ccc(C(=O)C(C)(C)C)cc2)cc1 | <56 | – | <47 | <6 | Efficacy (Rattus norvegicus [7]): <53%
20 | 588 | CC(C)(C)C(=O)c1ccc(C(=O)NC(=O)c2ccc(F)cc2)cc1 | <65 | – | <54 | <13 | Efficacy (Rattus norvegicus [7]): <57%; Control (Rattus norvegicus [8]): <63%; AUC [9]: 2570 µg·h/mL
21 | 1630 | CC(C)(C)C(=O)c1ccc(C(=O)O/C(=N\OCCCC(=O)O)c2ccc(C(=O)C(C)(C)C)cc2)cc1 | <70 | – | – | <15 | –
22 | 1850 | COCCO/N=C(\OC(=O)c1ccc(C(=O)C(C)(C)C)cc1)c1ccc(C(=O)C(C)(C)C)cc1 | <49 | <109 | <108 | <19 | –
23 | 1020 | COC(c1ccc(C(=O)O)cc1)C(C)(C)C (centres undefined) | <81 | – | <59 | <17 | Efficacy (Rattus norvegicus [7]): <23%
24 | 1400 | CC(C)(C)C1(c2ccc(C(=O)O)cc2)OCCCO1 | 111 | – | <65 | <15 | Efficacy (Rattus norvegicus [7]): <41%
25 | 122 | CC(C)(C)C(=O)c1ccc(C(=O)NC(=O)c2ccc(C(=O)C(C)(C)C)cc2)cc1 | 92 | – | – | <21 | Control (Rattus norvegicus [8]): 101%; AUC [9]: 2670 µg·h/mL
26 | 2370 | CO/N=C(\OC(=O)c1ccc([C@@H](O)C(C)(C)C)cc1)c1ccc([C@H](O)C(C)(C)C)cc1 (relative stereo) | <61 | – | – | <17 | –

Source: ChEMBL document CHEMBL1132198, “Hypoglycemic prodrugs of 4-(2,2-dimethyl-1-oxopropyl)benzoic acid” (J Med Chem, 1999)
